In the RNAGym collection of RNA variant scans (doi:10.1101/gad.245936.114):
This sample holds only a part of the variants without activity.

B1: tRNA (parent)
chain: CUCUCGGUAGCCAAGUUGGUUUAAGGCGCAAGACUUUAAUUUAUCACUACGAAAUCUUGAGAUCGGGCGUUCGACUCGCCCCCGGGAGAUUUUUUCCUCGAGCAA

Variants of: B1
Assay: nonsense suppression (GFP-seq) (ratio to wild type); higher = more function; SUP4oc tRNA, yeast GFP reporter sort-seq
How it was run: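 Each variant's nonsense suppression (GFPSEQ) is a cell-share-weighted bin median GFP/RFP relative to the unmutated parent tRNA. Yeast with genome-integrated tRNA variants from a ~3% random-mutation library, a galactose-driven GFP ochre reporter and RFP were grown in raffinose/galactose medium with 80 mg/L adenine, then sorted into GFP/RFP bins for Illumina sequencing. Variants needed ≥100 reads and ≥30 cells.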

Variant | nonsense suppression
G6C A14G A60C G65U C79G G86C | ≤ 0.026
U57A C75U | 0.03
A9G C75A | 0.762
A13G U21C | 0.211
A9U A13U A24G | 0.212
C12U C64U | ≤ 0.026
U22C U63C C68U | 0.0629
C29A C75U | 0.0265
U2A A33G | ≤ 0.026
U55C G73U | 0.0422
U22C A54U | 1.05
U22C A54C | 1.2
A60C G61U | 0.768
C12G A14G A33G | ≤ 0.026
U2A G86A | ≤ 0.026
A60G G78U | 0.0498
C1U C12G | 0.327
G7U G28U U71G C72A G86U | ≤ 0.026
G15U U35A U63C C68A | ≤ 0.026
A60G G84A | 0.269
C3A G65A C68U G86U | ≤ 0.026
U2C U21C | 0.203
C27A C34G A60U C77U | ≤ 0.026
G32U G66A | ≤ 0.026

Variant | nonsense suppression
U2C U63G G73A | ≤ 0.026
G25U U63C C79A | ≤ 0.026
U17C G84A | 0.048
A14G U17A G25A C29U U63G | ≤ 0.026
G15A G28A C75A | 0.24
A33G A87G | 0.0348
A24G C79U | 0.0352
U16A G18U A24C U58G | ≤ 0.026
A9U A54C | 0.0503
U58A G59A U63A G69C U70G | ≤ 0.026
C82A G85U | 0.0445
A13U G69C | 0.0304
U2A A60G | 0.0755
G10C U21A | ≤ 0.026
C34U C77G C79G A89U | ≤ 0.026
A33U A60U | 0.204
U35A U70C G73U C81U | ≤ 0.026
G25A G32U U71G | ≤ 0.026
U17C U22C A60G | 0.348
A30G | 1.11
A54C A74C | ≤ 0.026
A30G C79U | 0.207
A30G G59A G73C | ≤ 0.026
A24U A31G | 0.229

Variant | nonsense suppression
U2A U4A | 0.0323
U2C C5A C75U C83A | ≤ 0.026
U2A C81U | 0.0376
U16G U21G | 1.1
A30U C79G | ≤ 0.026
A14G G26A G66C | ≤ 0.026
U63G C80U | ≤ 0.026
G25C A30G A33U | ≤ 0.026
U2C G19C U35A | ≤ 0.026
A14C G65C C80G A87C | ≤ 0.026
U76C | 1
U17C A60C | 0.196
U4G U63A | 0.199
G88U A89G | ≤ 0.026
C5A A30U C68A | ≤ 0.026
G61C C77G | 0.0296
G19U G26C U57C | ≤ 0.026
C1U G15C G26C | ≤ 0.026
U17C C75A G88A | ≤ 0.026
G65A G78C | ≤ 0.026
U4A | 0.693
C11U A31G C77G | ≤ 0.026
C56G G61C G88U | ≤ 0.026
C5G G7U C11G | ≤ 0.026

Variant | nonsense suppression
U2G G19U A31U C83A G84A | ≤ 0.026
U63A U76C | 0.748
U17C U22A | 0.758
A9G U16C G18U | ≤ 0.026
A9U C11U G32C C34G A54U | ≤ 0.026
A33G U57A | ≤ 0.026
A33G G59A C77A C83A G88A | ≤ 0.026
U2A G15A G66C G85U | ≤ 0.026
A24G C68A C82G G84U | ≤ 0.026
C12U C29G U35A | ≤ 0.026
U16G A31G | 1.15
C1U C5U U22C U63C | ≤ 0.026
A60G G66U | 0.0286
U21G A31G | 0.77
U20C U63G | 0.0493
A13U G61U | 0.447
U21G C83U | 0.0839
A24C G85U | 0.258
A9C C12U A23C A87U | ≤ 0.026
U8A U57C | ≤ 0.026
U16G A60G | 0.39
U55G U63G U71C G88A | ≤ 0.026
U17A A23U G84A | ≤ 0.026
A13G C68U | 0.146

Variant | nonsense suppression
C29U A87G | 0.438
A30G C72G | 0.0409
A24C U63G | 0.133
G10U U55C | 0.0469
C34U A60G | 0.0428
A23C G88A | ≤ 0.026
A9C U35A | ≤ 0.026
C1A C5U U17A U55A | ≤ 0.026
C75U G78A | 0.9
G61U C82U | 0.73
G32C C56G A60C | 0.275
G18C G19A G66A | ≤ 0.026
A24C A74C | 0.0915
A9G A60C | ≤ 0.026
C1A C81G | ≤ 0.026
C27G U55A A60C | 0.809
A33G | 0.346
C11U U55A G61C G88C | ≤ 0.026
U2C G26U U76A | ≤ 0.026
G61C U63C | 0.196
G26U A74C U76G | ≤ 0.026
U8A G25A | ≤ 0.026
G66A U76C C81U | ≤ 0.026
G18C A89G | ≤ 0.026

Variant | nonsense suppression
A24U G78U | 0.0565
U20G A60U | 1.12
C5G A13U G19U U35G A87G | ≤ 0.026
U8A A60C G73U A87C | ≤ 0.026
U2C A13U | 0.0357
U17G U63A C75A G85A | 1.08
A54U | 1.04
G25U G61U C68U | ≤ 0.026
U4G G18C A24G G61C C81A | 0.057
A9U U16G | 0.202
U20C G28A U57G C77A | 0.813
C5A G61C | 0.0329
G66U C75A | 0.704
U2A C27U | 0.0357
U17G A60C | 0.188
A30G U71A | 0.05
U22C G73A | 0.848
A14C C82U | ≤ 0.026
A13U | 1.03
U4C A87G | 1.1
A31U C81U | 0.0322
C12G G25C C75A | 0.482
A9G C27G | ≤ 0.026
U21G A24C | 0.493

Variant | nonsense suppression
C27U A54C | 0.0314
G7U A13G U17A | ≤ 0.026
U70C G78A | 0.0308
G7U A54U U63C G88U | ≤ 0.026
U4C G73A | 1.04
C81A A89C | ≤ 0.026
C1U U4G C5U A31G C81A | ≤ 0.026
G6C C77G | ≤ 0.026
U20C U22C | 0.814
G18A U20G | 0.905
C12U G19U U57C C77A A89U | ≤ 0.026
C1U U55G U58G | ≤ 0.026
A9G G15U | 0.0374
A9C | 1.05
U76A A87G | 0.0534
C3A C5G U57C U70A C80A | ≤ 0.026
A13U U16G C82U | 0.377
U55C G65A | 0.0796
G6U C11U A13U | ≤ 0.026
G28C U63C | 0.114
G19U G67U | ≤ 0.026
C1U G26A U57C | ≤ 0.026
C72U C80A A87C | 0.714
